In ChEMBL document CHEMBL1124334, “Hypolipidemic 2-[4-(1,1-dimethylethyl)phenyl]-4H-3,1-benzoxazin-4-ones. Structure-activity relationships of a novel series of high-density lipoprotein elevators” (1989):

How the values were obtained:
Format in all cases: functional
Rattus norvegicus [1] = species: Rattus norvegicus; test: The compound was tested for % change in plasma triglycerides in normocholesterolemic rats at 0.2 % composition of dose with diet given in a period of 3 days
Summary of the method: (§1)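 Young male Wistar rats (120–150 g) fed basal powdered rodent diet ad libitum, with compound mixed into the diet at 0.2% w/w for 3 or 7 days. Plasma triglyceride and total cholesterol were then measured by standard enzymatic methods. Results are % change relative to controls.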

Rattus norvegicus [2] = test: Percent change in plasma total cholesterol in cholesterol-fed rats at 200 mg/kg dose given in a period of 3 days
Summary of the method: (§2)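 Young male Wistar rats (120–150 g), groups of eight, fed ad libitum rodent diet with 0.5% w/w cholesterol and 0.25% cholic acid for 10 days. Compound suspended in 0.5% w/w tragacanth mucilage and given daily by stomach tube over the final 3 days; controls got vehicle. After overnight starvation, rats were killed 3 h post final dose and cardiac blood taken into heparin.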

Rattus norvegicus [3] = species: Rattus norvegicus; test: Change in plasma total cholesterol in normocholesterolemic rats at 0.2 % composition of dose with diet given in a period of 3 days.; summary of the method: as §1
Rattus norvegicus [4] = test: Percent change in plasma triglycerides in cholesterol-fed rats at 200 mg/kg dose given in a period of 3 days; summary of the method: as §2
Rattus norvegicus [5] = test: Percent change in plasma HDL cholesterol in cholesterol-fed rats at 200 mg/kg dose given in a period of 3 days; summary of the method: as §2
[6] = Ratio of plasma HDL cholesterol/total cholesterol at 25 mg/kg for 3 days; summary of the method: as §2
Rattus norvegicus [7] = species: Rattus norvegicus; test: Change in plasma triglycerides in normocholesterolemic rats at 0.2 % composition of dose with diet given in a period of 3 days.; summary of the method: as §1
Rattus norvegicus [8] = test: The compound was tested for % change in plasma HDL cholesterol in cholesterol-fed rats at 200 mg/kg dose given in a period of 3 days;; summary of the method: as §2
Rattus norvegicus [9] = test: Ratio of plasma HDL cholesterol/total cholesterol at 200 g/kg for 3 days; settings: in the assay text read “200 mg/kg” for “200 g/kg”; summary of the method: as §2
Rattus norvegicus [10] = species: Rattus norvegicus; test: The compound was tested for % change in plasma triglycerides in normocholesterolemic rats at 0.2 % composition of dose with diet given in a period of 7 days; summary of the method: as §1
Rattus norvegicus [11] = test: The compound was tested for % change in plasma triglycerides in cholesterol-fed rats at 50 mg/kg dose given in a period of 3 days; summary of the method: as §2
Rattus norvegicus [12] = test: The compound was tested for % change in plasma HDL cholesterol in cholesterol-fed rats at 100 mg/kg dose given in a period of 3 days; summary of the method: as §2
Rattus norvegicus [13] = test: The compound was tested for % change in plasma HDL cholesterol in cholesterol-fed rats at 25 mg/kg dose given in a period of 3 days; summary of the method: as §2
Rattus norvegicus [14] = test: The compound was tested for % change in plasma HDL cholesterol in cholesterol-fed rats at 50 mg/kg dose given in a period of 3 days; summary of the method: as §2
Rattus norvegicus [15] = test: The compound was tested for % change in plasma total cholesterol in cholesterol-fed rats at 100 mg/kg dose given in a period of 3 days; summary of the method: as §2
Rattus norvegicus [16] = test: The compound was tested for % change in plasma total cholesterol in cholesterol-fed rats at 25 mg/kg dose given in a period of 3 days; summary of the method: as §2
Rattus norvegicus [17] = test: The compound was tested for % change in plasma total cholesterol in cholesterol-fed rats at 50 mg/kg dose given in a period of 3 days; summary of the method: as §2
Rattus norvegicus [18] = species: Rattus norvegicus; test: The compound was tested for % change in plasma total cholesterol in normocholesterolemic rats at 0.2 % composition of dose with diet given in a period of 7 days; summary of the method: as §1
Rattus norvegicus [19] = test: The compound was tested for % change in plasma triglycerides in cholesterol-fed rats at 25 mg/kg dose given in a period of 3 days; summary of the method: as §2
Rattus norvegicus [20] = test: % change in plasma triglycerides in cholesterol-fed rats at 100 mg/kg dose given in a period of 3 days administered orally; settings: route oral; summary of the method: as §2
[21] = Ratio of plasma HDL cholesterol/total cholesterol at 100 mg/kg for 3 days; summary of the method: as §2
[22] = Ratio of plasma HDL cholesterol/total cholesterol at 200 mg/kg for 3 days; summary of the method: as §2
[23] = Ratio of plasma HDL cholesterol/total cholesterol at 50 mg/kg for 3 days; summary of the method: as §2

Compound: Cc1ccc2nc(-c3ccc(CC(C)(C)C)cc3)oc(=O)c2c1
- Change (Rattus norvegicus [1]): 16%
- Change (Rattus norvegicus [2]): -12%
- Change (Rattus norvegicus [3]): -10%
- Change (Rattus norvegicus [4]): 23%
- Change (Rattus norvegicus [5]): 28%
- Ratio ([6]; dose 200 mg/kg, in the assay text read “200 mg/kg” for “25 mg/kg”): 50

Compound: CC(C)(C)c1ccc(C(=O)Nc2ccc(Br)cc2C(=O)[O-])cc1.[Na+]
- Change (Rattus norvegicus [7]): -18%
- Change (Rattus norvegicus [8]): 57%
- Change (Rattus norvegicus [2]): -7%
- Change (Rattus norvegicus [3]): -42%
- Change (Rattus norvegicus [4]): 15%
- Change in HDL/total cholesterol ratio (Rattus norvegicus [9]): 64

Compound: Cc1ccc2nc(-c3ccc(C(C)(C)C)cc3)oc(=O)c2c1
- Change (Rattus norvegicus [10]): -33%
- Change (Rattus norvegicus [11]): 21%
- Change (Rattus norvegicus [12]): 15%
- Change (Rattus norvegicus [13]): 30%
- Change (Rattus norvegicus [14]): 31%
- Change (Rattus norvegicus [15]): -34%
- Change (Rattus norvegicus [2]): -27%
- Change (Rattus norvegicus [16]): -5%
- Change (Rattus norvegicus [17]): -19%
- Change (Rattus norvegicus [18]): -15%
- Change (Rattus norvegicus [4]): -17%
- Change (Rattus norvegicus [19]): -1%
- Change (Rattus norvegicus [20]): -18%
- Change (Rattus norvegicus [5]): 50%
- Ratio [21]: 65
- Ratio [22]: 92
- Ratio ([6]; dose 25 mg/kg): 31
- Ratio [23]: 56
